From ChEMBL document CHEMBL1127640, “Synthesis and evaluation of 7 alpha-iodo-5 alpha-dihydrotestosterone as a potential radioligand for androgen receptor” (J Med Chem, 1994)

Tests used:
[1] = target: T1, Progesterone receptor (Homo sapiens) (UniProt P06401); assay: Relative binding affinity for progesterone receptor in MCF-7 cell cytosol extract
T1 sequence (whole entry): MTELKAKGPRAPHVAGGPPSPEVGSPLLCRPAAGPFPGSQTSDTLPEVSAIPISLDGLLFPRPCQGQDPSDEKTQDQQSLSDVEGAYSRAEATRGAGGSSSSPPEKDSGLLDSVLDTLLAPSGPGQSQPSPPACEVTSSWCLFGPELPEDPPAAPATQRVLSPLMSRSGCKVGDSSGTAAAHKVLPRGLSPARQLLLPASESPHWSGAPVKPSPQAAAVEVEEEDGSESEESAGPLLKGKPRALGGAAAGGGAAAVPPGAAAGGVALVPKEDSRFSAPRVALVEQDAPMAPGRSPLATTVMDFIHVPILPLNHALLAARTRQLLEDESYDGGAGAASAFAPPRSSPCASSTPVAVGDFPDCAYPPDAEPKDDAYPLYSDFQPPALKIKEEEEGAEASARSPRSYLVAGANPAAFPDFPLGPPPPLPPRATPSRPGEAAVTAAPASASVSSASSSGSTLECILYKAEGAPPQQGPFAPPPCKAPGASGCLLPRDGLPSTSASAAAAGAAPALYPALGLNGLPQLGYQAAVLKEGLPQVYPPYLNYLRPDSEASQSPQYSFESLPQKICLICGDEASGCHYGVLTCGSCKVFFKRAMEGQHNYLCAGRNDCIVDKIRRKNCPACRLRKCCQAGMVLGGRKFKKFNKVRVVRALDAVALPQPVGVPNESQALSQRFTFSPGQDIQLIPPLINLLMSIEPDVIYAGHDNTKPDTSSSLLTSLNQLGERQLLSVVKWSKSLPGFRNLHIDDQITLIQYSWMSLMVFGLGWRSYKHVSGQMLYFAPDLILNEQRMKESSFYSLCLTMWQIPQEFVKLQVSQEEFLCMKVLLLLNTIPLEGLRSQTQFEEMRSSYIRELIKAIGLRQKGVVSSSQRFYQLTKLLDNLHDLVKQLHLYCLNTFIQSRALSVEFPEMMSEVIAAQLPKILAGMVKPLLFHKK

[2] = organism: Rattus norvegicus; assay: Relative binding affinity for progesterone receptor in rat uterine cytosol extract; conditions: Uterus
How it was run: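 Tissue homogenized in molybdate-free TEGT buffer, and cytosol (105000g supernatant) used at 0.8–1.2 mg/mL protein. Incubation was 20 h at 4 °C with 1.0 nM [3H]R5020 (final) over a competitor range. Bound/free separated on Sephadex LH-20, then scintillation counting.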

| SMILES | Binding [1] [%] | Binding [2] [%] |
| --- | --- | --- |
| C[C@]12CCC(=O)C[C@@H]1CC[C@@H]1[C@@H]2CC[C@]2(C)[C@@H](O)CC[C@@H]12 | 0.205 | 1.26 |
| CC12CC[C@H]3[C@@H]([C@H](I)C[C@H]4CC(=O)CCC43C)[C@@H]1CCC2O (some centres not stated) | 0.239 | 1.12 |
| C[C@]12CC[C@H]3[C@@H](CCC4=CC(=O)CC[C@@]43C)[C@@H]1CC[C@@H]2O | 0.112 | 1.55 |
| C[C@]1(O)CC[C@H]2[C@@H]3CCC4=CC(=O)CCC4=C3C=C[C@@]21C | 98 | 142 |
| CC(=O)[C@H]1CC[C@H]2[C@@H]3CCC4=CC(=O)CC[C@]4(C)[C@H]3CC[C@]12C | 100 | 100 |
| C[C@@H]1CC2=CC(=O)CCC2[C@H]2CC[C@@]3(C)[C@@H](CC[C@@]3(O)/C=C/I)[C@H]12 (some centres not stated) | 9.84 | 12.3 |
